ChEMBL document CHEMBL1126984, “o-phenylphenols: potent and orally active leukotriene B4 receptor antagonists” (J Med Chem, 1993)

Key:
Leukotriene B4 receptor [1] = target: T1, Leukotriene B4 receptor (Homo sapiens, UniProt Q9NPC1+Q15722); test: Inhibition of [3H]LTB4 receptor binding in human neutrophils; format: protein assay
[2] = target: Leukotriene B4 receptor (Cavia porcellus); test: Inhibition of [3H]LTB4 receptor binding in guinea pig lung membrane
Leukotriene B4 receptor [3] = target: T1, Leukotriene B4 receptor; test: Inhibition of LTB4-induced human neutrophil CD11b/CD18 integrin up-regulation; format: functional
Cavia porcellus [4] = species: Cavia porcellus; test: Inhibition of LTB4-induced contraction of guinea pig lung parenchyma strips; format: functional
Cavia porcellus [5] = test: In vivo antagonistic activity against LTB4 induced airway obstruction in guinea pig following intravenous administration; format: functional
Outline: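 Guinea pigs dosed intravenously 5 min before a 3.0 µg/kg iv LTB4 challenge. Animals killed 1 min after challenge. Excised lung gas volume (ELGV) measured as the index of airway obstruction severity. Means ± SEM, 3-14 guinea pigs per group; ED50 in mg/kg.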

Cavia porcellus [6] = test: In vivo antagonistic activity against LTB4 induced airway obstruction in guinea pig following oral administration; format: functional
Outline: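 Guinea pigs dosed orally 2 h before a 3.0 µg/kg iv LTB4 challenge. Animals killed 1 min after challenge. Excised lung gas volume (ELGV) measured as the index of airway obstruction severity. Means ± SEM, 3-14 guinea pigs per group.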

SMILES | IC50 (Leukotriene B4 receptor [1]) [nM] | Ki [2] [nM] | IC50 (Leukotriene B4 receptor [3]) [nM] | pKB (Cavia porcellus [4]) | ED50 (Cavia porcellus [5]) [mg/kg] | ED50 (Cavia porcellus [6]) [mg/kg]
CCc1cc(-c2cccc(C(F)(F)F)c2)c(O)cc1OCCCCCC(C)(C)c1nn[n-]n1.[Na+] | 33.2 | 76.9 | – | – | – | –
CCc1cc(-c2ccccn2)c(O)cc1OCCCCCC(C)(C)c1nn[n-]n1.[Na+] | 453 | 196 | – | – | – | –
CCc1cc(-c2ccc(N(C)C)cc2)c(O)cc1OCCCCCC(C)(C)c1nn[n-]n1.[Na+] | 15.8 | 85.9 | – | – | – | –
CCCc1cc(CC)c(OCCCCCC(C)(C)c2nn[n-]n2)cc1O.[Na+] | 9.3 | 14.2 | 161 | 7.6 | – | –
CCOc1cc(CC)c(OCCCCCC(C)(C)c2nn[n-]n2)cc1O.[Na+] | – | – | – | 6.6 | – | –
CCc1cc(-c2ccccc2)c(O)cc1OCCCCCC(C)(C)c1nn[n-]n1.[Na+] | – | – | – | 8.3 | 0.05 | 0.7
CCc1cc(C(C)=O)c(O)cc1OCCCCCC(C)(C)c1nn[n-]n1.[Na+] | – | – | – | 6.7 | – | –
CCc1cc(-c2ccc(F)cc2)c(O)cc1OCCCCCC(C)(C)c1nn[n-]n1.[Na+] | – | – | – | 8.3 | 0.03 | 0.56
